According to ChEMBL document CHEMBL1154052, “Design, synthesis and primary activity evaluation of L-arginine derivatives as amino-peptidase N/CD13 inhibitors” (Bioorg Med Chem, 2009):

How the values were obtained:
Aminopeptidase N = target: T1, Aminopeptidase N (Sus scrofa, UniProt P15145); experiment: Inhibition of aminopeptidase N in pig kidney microsome by spectrophotometry; assay type: microsomes
T1 sequence (P15145 whole entry): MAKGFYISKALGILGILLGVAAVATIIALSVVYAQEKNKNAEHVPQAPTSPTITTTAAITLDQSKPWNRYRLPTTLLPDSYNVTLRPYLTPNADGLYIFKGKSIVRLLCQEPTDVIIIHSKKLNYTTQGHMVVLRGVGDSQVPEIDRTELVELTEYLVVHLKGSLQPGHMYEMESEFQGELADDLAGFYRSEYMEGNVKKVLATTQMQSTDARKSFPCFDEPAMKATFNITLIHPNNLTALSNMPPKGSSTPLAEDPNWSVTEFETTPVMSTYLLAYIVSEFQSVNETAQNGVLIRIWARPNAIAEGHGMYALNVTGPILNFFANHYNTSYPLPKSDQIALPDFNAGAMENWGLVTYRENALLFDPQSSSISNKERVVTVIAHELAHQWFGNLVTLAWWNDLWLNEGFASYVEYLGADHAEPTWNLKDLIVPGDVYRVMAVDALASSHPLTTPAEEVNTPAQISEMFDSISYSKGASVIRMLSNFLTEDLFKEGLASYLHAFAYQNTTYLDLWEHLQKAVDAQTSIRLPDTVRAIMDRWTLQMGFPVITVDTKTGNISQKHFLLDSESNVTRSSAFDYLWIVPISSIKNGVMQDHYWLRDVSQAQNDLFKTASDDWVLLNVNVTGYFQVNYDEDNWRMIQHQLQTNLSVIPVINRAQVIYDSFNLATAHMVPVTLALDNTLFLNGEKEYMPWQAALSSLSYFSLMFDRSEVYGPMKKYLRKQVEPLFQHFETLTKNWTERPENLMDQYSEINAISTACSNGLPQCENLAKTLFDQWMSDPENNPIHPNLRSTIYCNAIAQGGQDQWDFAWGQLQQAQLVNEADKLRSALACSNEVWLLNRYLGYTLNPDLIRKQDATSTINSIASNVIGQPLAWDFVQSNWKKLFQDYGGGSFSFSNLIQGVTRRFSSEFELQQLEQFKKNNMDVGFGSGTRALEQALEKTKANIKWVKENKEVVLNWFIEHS
In short: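 Porcine kidney microsomal aminopeptidase (4 μg/mL final) preincubated with inhibitor for 30 min at room temperature in 50 mM PBS, pH 7.2. Inhibitor solutions made in assay buffer and adjusted to pH 7.5. Substrate L-Leu-p-nitroanilide. IC50 determined.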

[1] = target: 72 kDa type IV collagenase (Homo sapiens, UniProt P08253); experiment: Inhibition of MMP2
Sequence of 72 kDa type IV collagenase (P08253 whole entry): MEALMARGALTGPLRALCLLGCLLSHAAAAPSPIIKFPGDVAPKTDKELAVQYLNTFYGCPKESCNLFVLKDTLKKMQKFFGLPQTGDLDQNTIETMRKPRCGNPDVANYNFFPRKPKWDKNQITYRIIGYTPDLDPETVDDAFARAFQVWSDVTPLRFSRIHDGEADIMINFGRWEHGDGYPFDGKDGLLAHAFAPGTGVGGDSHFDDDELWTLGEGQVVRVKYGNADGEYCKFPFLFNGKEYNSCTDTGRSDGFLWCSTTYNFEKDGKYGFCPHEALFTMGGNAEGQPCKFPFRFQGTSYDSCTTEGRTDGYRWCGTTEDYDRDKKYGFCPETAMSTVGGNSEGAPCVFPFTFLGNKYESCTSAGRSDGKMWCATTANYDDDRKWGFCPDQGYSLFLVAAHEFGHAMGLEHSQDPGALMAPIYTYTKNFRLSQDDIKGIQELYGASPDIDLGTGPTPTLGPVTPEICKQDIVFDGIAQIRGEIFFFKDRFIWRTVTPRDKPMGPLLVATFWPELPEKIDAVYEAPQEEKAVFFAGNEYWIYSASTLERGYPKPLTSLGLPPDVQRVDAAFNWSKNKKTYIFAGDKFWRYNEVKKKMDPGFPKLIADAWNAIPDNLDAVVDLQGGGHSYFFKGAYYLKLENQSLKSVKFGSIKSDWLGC
In short: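 MMP-2 (gelatinase A) incubated with substrate and inhibitor in 50 mmol/L sodium borate, pH 8.5, 30 min at 37 °C. 0.03% TNBS then added and incubated a further 20 min. Absorbance read at 450 nm.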

[2] = Selectivity ratio of IC50 for MMP2 to IC50 for aminopeptidase N in pig kidney microsome

Row | Structure (SMILES) | IC50 (Aminopeptidase N) [µM] | IC50 [1] [µM] | Ratio IC50 [2]
1 | COc1ccc(C(=O)N[C@@H](CCCNC(N)=N[N+](=O)[O-])C(=O)NO)cc1 | 60.2 | 322 | 
2 | N=C(NCCC[C@H](NC(=O)c1ccc(Br)c([N+](=O)[O-])c1)C(=O)NO)N[N+](=O)[O-] |  |  | 46.3
3 | COc1cccc(C(=O)N[C@@H](CCCNC(=N)N[N+](=O)[O-])C(=O)NO)c1 | 16.5 | 151 | 9.1
4 | COc1cc(C(=O)N[C@@H](CCCNC(=N)N[N+](=O)[O-])C(=O)NO)cc(OC)c1OC |  |  | 0.2
5 | N=C(NCCC[C@H](NC(=O)Cc1ccccc1)C(=O)NO)N[N+](=O)[O-] |  |  | 0.05
6 | COc1cc(C(=O)N[C@@H](CCCNC(N)=N[N+](=O)[O-])C(=O)NO)cc(OC)c1OC | 271 | 41.1 | 
7 | N=C(NCCC[C@H](NC(=O)c1ccc([N+](=O)[O-])cc1)C(=O)NO)N[N+](=O)[O-] | 15.9 | 204 | 12.8
8 | N=C(NCCC[C@H](NC(=O)c1cccc([N+](=O)[O-])c1)C(=O)NO)N[N+](=O)[O-] | 43.4 | 102 | 2.3
9 | N=C(NCCC[C@H](NC(=O)c1cccc(Cl)c1)C(=O)NO)N[N+](=O)[O-] | 202 | 89.2 | 0.4
10 | N=C(NCCC[C@H](NC(=O)CCc1ccccc1)C(=O)NO)N[N+](=O)[O-] | 332 | 1640 | 4.9
11 | Cc1ccc(S(=O)(=O)N[C@@H](CCCNC(=N)N[N+](=O)[O-])C(=O)NO)cc1 |  |  | 0.3
12 | N=C(NCCC[C@H](NC(=O)c1ccc(Cl)cc1Cl)C(=O)NO)N[N+](=O)[O-] | 5.3 | 349 | 65.8
13 | NC(=N[N+](=O)[O-])NCCC[C@H](NC(=O)c1ccc(Br)cc1)C(=O)NO | 443 | 484 | 
14 | N=C(NCCC[C@H](NC(=O)c1ccccc1Cl)C(=O)NO)N[N+](=O)[O-] |  |  | 7.3
15 | NC(=N[N+](=O)[O-])NCCC[C@H](NC(=O)Cc1ccccc1)C(=O)NO | 1660 | 8.7 | 
16 | NC(=N[N+](=O)[O-])NCCC[C@H](NC(=O)c1ccc2ccccc2c1)C(=O)NO | 14.6 | 85.5 | 
17 | Cc1ccc(S(=O)(=O)N[C@@H](CCCNC(N)=N[N+](=O)[O-])C(=O)NO)cc1 | 109 | 28.9 | 
18 | N=C(NCCC[C@H](NC(=O)c1ccccc1I)C(=O)NO)N[N+](=O)[O-] | 21.9 | 176 | 8

Row | Structure (SMILES) | IC50 (Aminopeptidase N) [µM] | IC50 [1] [µM] | Ratio IC50 [2]
19 | NC(=N[N+](=O)[O-])NCCC[C@H](NC(=O)c1ccc(Br)c([N+](=O)[O-])c1)C(=O)NO | 5.1 | 236 | 
20 | N=C(NCCC[C@H](NS(=O)(=O)c1ccccc1)C(=O)NO)N[N+](=O)[O-] |  |  | 1.7
21 | N=C(NCCC[C@H](NC(=O)c1cccs1)C(=O)NO)N[N+](=O)[O-] |  |  | 2.6
22 | N=C(NCCC[C@H](NC(=O)/C=C/c1ccccc1)C(=O)NO)N[N+](=O)[O-] | 1010 | 36.7 | 0.04
23 | NC(=N[N+](=O)[O-])NCCC[C@H](NS(=O)(=O)c1ccccc1)C(=O)NO | 60.2 | 100 | 
24 | N=C(NCCC[C@H](NC(=O)c1ccc2ccccc2c1)C(=O)NO)N[N+](=O)[O-] |  |  | 5.9
25 | COc1ccc(C(=O)N[C@@H](CCCNC(=N)N[N+](=O)[O-])C(=O)NO)cc1 |  |  | 5.4
26 | N=C(NCCC[C@H](NC(=O)c1ccc(Br)cc1)C(=O)NO)N[N+](=O)[O-] |  |  | 1.1
27 | Cc1cccc(C(=O)N[C@@H](CCCNC(=N)N[N+](=O)[O-])C(=O)NO)c1 | 42.8 | 623 | 14.6
28 | N=C(NCCC[C@H](NC(=O)c1ccc(Cl)c(Cl)c1)C(=O)NO)N[N+](=O)[O-] | 33.5 | 194 | 5.8
29 | COc1ccc(C(=O)N[C@@H](CCCNC(N)=N[N+](=O)[O-])C(=O)NO)cc1OC | 26.9 | 346 | 
30 | N=C(NCCC[C@H](NC(=O)c1ccc(Cl)cc1)C(=O)NO)N[N+](=O)[O-] | 215 | 238 | 1.1
31 | COc1ccccc1C(=O)N[C@@H](CCCNC(=N)N[N+](=O)[O-])C(=O)NO | 78.4 | 253 | 3.2
32 | N=C(NCCC[C@H](NC(=O)c1ccccc1)C(=O)NO)N[N+](=O)[O-] | 80.6 | 693 | 8.6
33 | COc1ccc(C(=O)N[C@@H](CCCNC(=N)N[N+](=O)[O-])C(=O)NO)cc1OC |  |  | 12.8
34 | NC(=N[N+](=O)[O-])NCCC[C@H](NC(=O)c1ccccc1Cl)C(=O)NO | 20.4 | 150 | 
35 | NC(=N[N+](=O)[O-])NCCC[C@H](NC(=O)c1cccs1)C(=O)NO | 85.7 | 226 | 
36 | Cc1ccccc1C(=O)N[C@@H](CCCNC(=N)N[N+](=O)[O-])C(=O)NO | 221 | 2070 | 9.3
